# Test results: article PMC7105043 (Journal of the Chinese Medical Association, 2017)
# Legend:
# [1] = tested on: pandemic influenza A (H1N1) virus; type: cell-based
# [2] = tested on: pandemic influenza A (H1N1) virus; type: cell-based; remark: listed apart in the source
# A549 cells = assay: XTT cytotoxicity assay; type: cell-based, human; conditions: XTT, 3 days; method says A549 cells, Table 1 says MDCK cells
# Summary of the method: (§1)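 Test compound serially diluted in complete MEM (10% heat-inactivated FBS) and added to A549 cells seeded at 1 × 10^4 cells/well and pre-incubated 24 h. Cells exposed 3 days at 35 °C, 5% CO2, then XTT reagent for 4 h. Absorbance read at 450 nm, reference 620 nm. Viability relative to untreated control (100%). Triplicate wells, at least three independent runs.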
# [3] = tested on: pandemic influenza A (H1N1) virus; type: cell-based; remark: listed apart in the source
# [4] = tested on: pandemic influenza A (H1N1) virus (A/California/07/2009); assay: microbe, parasite or virus in culture; type: cell-based
# [5] = tested on: H1N1 A/Puerto Rico/8/34-NS116-GFP; conditions: ref 25 (Theisen et al); cited from earlier work
# XTT cytotoxicity assay = type: cell-based, human; conditions: dog, MDCK cells
# Summary of the method: as §1
# [6] = ref 25 (Theisen et al); cited from earlier work
SMILES,green fluorescence (viral glycoprotein foci) [1],inhibition of viral RNA synthesis (qRT-PCR) [2],protective effect against virus infection (cell viability) [3],CC50 at 3 days (XTT cytotoxicity assay),also measured
O.Oc1cc(O)c2c(c1)O[C@H](c1ccc(O)c(O)c1)[C@@H](O)C2 [catechin],decreased in a dose-dependent manner,significant inhibition,protective effects,,"XTT cytoxicity (CC50) (A549 cells): >100 mg/L; EC50 (XTT viability of infected cells, Fig. 1) [3]: 10 to 25 mg/L; Plaque inhibition (EC50) [4]: 18.4 ± 0.7 mg/L; reduction of viral production (plaque assay) ([4]; 25 μg/mL): approximately 50%"
O=C(O)c1cc(O)c(O)c(O)c1 [gallic acid],decreased in a dose-dependent manner,significant inhibition,protective effects,22.1 ± 0.6 mg/L,"EC50 [5]: 50.8 µM; CC50 [6]: 770 µM; reduction of viral production (plaque assay) ([4]; 2.5 μg/mL): approximately 50%; EC50 ([4]; Influenza A virus, H1N1, 72 h, read-out: Plaque inhibition (EC50)): 2.6 ± 0.07 mg/L"
O=c1c(O)c(-c2ccc(O)cc2)oc2cc(O)cc(O)c12 [kaempferol],,,,> 100 mg/L,
O=c1c(O)c(-c2ccc(O)c(O)c2)oc2cc(O)cc(O)c12 [quercetin hydrate],,,,> 100 mg/L,
"C[C@@H]1O[C@@H](OC[C@H]2O[C@@H](Oc3c(-c4ccc(O)c(O)c4)oc4cc(O)cc(O)c4c3=O)[C@H](O)[C@@H](O)[C@@H]2O)[C@H](O)[C@H](O)[C@H]1O [rutintrihydrate, rutin trihydrate]",,,,> 100 mg/L,
